This note sets out measurements from ChEMBL document CHEMBL4251626, “4β-amidotriazole linked podophyllotoxin congeners: DNA topoisomerase-IIα inhibition and potential anticancer agents for prostate cancer” (Eur J Med Chem, 2018).

One assay relates to MCF7. Kind of assay: Antiproliferative activity against human MCF7 cells after 48 hrs by MTT assay. It counts as functional, cell-based. To be noted: MCF7, 48 h. An outline of the steps:
(§1)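 Cells in DMEM/10% FBS pre-incubated 24 h at 37 °C, then compound-treated 48 h (10 mM DMSO stock diluted in medium). MTT (10 µL of 5 mg/mL) added for 4 h; formazan dissolved in DMSO, absorbance read at 570 nm. IC50 = 50% inhibitory concentration, mean of three individual experiments.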

Another assay has as its system HT-29. Kind of assay: Antiproliferative activity against human HT-29 cells after 48 hrs by MTT assay. Format: functional, cell-based. The note with it: HT-29, 48 h. The method, boiled down:
as §1
A general note: Formazan colour is commonly taken as a measure of viable cells.

The test system of the next assay is HeLa. Kind of assay: Antiproliferative activity against human HeLa cells after 48 hrs by MTT assay. Format: functional, cell-based. The method, boiled down: as §1
Another assay relates to A549. The assay is described as follows: Antiproliferative activity against human A549 cells after 48 hrs by MTT assay. Format: functional, cell-based. The note with it: A549, 48 h. The method, boiled down:
as §1

A further assay deals with DU-145. The assay is described as follows: Antiproliferative activity against human DU145 cells after 48 hrs by MTT assay. Format: functional, cell-based. The note with it: DU-145, 48 h. The method, boiled down: as §1
A further assay has as its system NIH3T3. The assay is described as follows: Antiproliferative activity against mouse NIH/3T3 cells after 48 hrs by MTT assay. Format: cell-based. To be noted: NIH3T3, 48 h. An outline of the steps: as §1
A further assay deals with HepG2. The assay is described as follows: Antiproliferative activity against human HepG2 cells after 48 hrs by MTT assay. Format: functional, cell-based. To be noted: HepG2, 48 h. An outline of the steps:
as §1

Turning to `COc1cc([C@@H]2c3cc4c(cc3C(NC(=O)c3cn(Cc5ccc(Cl)cc5)nn3)[C@H]3COC(=O)[C@H]23)OCO4)cc(OC)c1OC` (single isomer, unassigned), the IC50 in the assay on MCF7 was 5.3 µM; in the assay with HT-29 it was 23.7 µM; in the assay with HeLa, 3.57 µM; in the assay with A549, 8.06 µM; in the assay on DU-145 it was 2.37 µM; in the assay with NIH3T3, 81.3 µM. Moreover, it took 3.54 µM to reach half-maximal inhibition in the assay with HepG2 (IC50).
Regarding `COc1ccc(Cn2cc(C(=O)NC3c4cc5c(cc4[C@@H](c4cc(OC)c(OC)c(OC)c4)[C@H]4C(=O)OC[C@H]34)OCO5)nn2)cc1` (single isomer, unassigned), the concentration for half-maximal inhibition (IC50) with MCF7 was 3.32 µM; in the assay on HT-29, 17.5 µM; in the assay on HeLa it was 3.46 µM; in the assay on A549, 5.82 µM; in the assay with DU-145 it was 1.76 µM; in the assay on NIH3T3, 67 µM. Also, the half-inhibitory concentration (IC50) in the assay with HepG2 came out at 1.96 µM.
With `COc1cc([C@@H]2c3cc4c(cc3C(NC(=O)c3cn(-c5ccccc5)nn3)[C@H]3COC(=O)[C@H]23)OCO4)cc(OC)c1OC` (single isomer, unassigned), the IC50 in the assay on MCF7 came to 1.45 µM; with HT-29, 5.37 µM; in the assay on HeLa, 2.47 µM; in the assay with A549 it was 1.82 µM; in the assay with DU-145, 1.31 µM; with NIH3T3, 53.9 µM. This compound had a concentration for half-maximal inhibition (IC50) with HepG2 of 1.94 µM.
On to `COc1cc([C@@H]2c3cc4c(cc3C(NC(=O)c3cn(Cc5ccccc5)nn3)[C@H]3COC(=O)[C@H]23)OCO4)cc(OC)c1OC` (single isomer, unassigned), for which the IC50 with MCF7 is 13.7 µM; with HT-29 it was 19.1 µM; in the assay with HeLa, 18.8 µM; in the assay on A549, 13.3 µM; with DU-145, 17.1 µM; with NIH3T3 it was 67 µM. In the assay with HepG2, the concentration for half-maximal inhibition (IC50) is 13.1 µM.
For `COc1cc([C@@H]2c3cc4c(cc3C(NC(=O)c3cn(Cc5cccc(Oc6ccccc6)c5)nn3)[C@H]3COC(=O)[C@H]23)OCO4)cc(OC)c1OC` (single isomer, unassigned), the IC50 was 4.4 µM with MCF7; 40.5 µM in the assay with HT-29; 22.7 µM in the assay with HeLa; 8.65 µM with A549; 5.68 µM in the assay on DU-145; 88.4 µM in the assay on NIH3T3. Moreover, in the assay on HepG2, the concentration for half-maximal inhibition (IC50) came to 6.6 µM.
For `COc1cc(OC)cc(-n2cc(C(=O)NC3c4cc5c(cc4[C@@H](c4cc(OC)c(OC)c(OC)c4)[C@H]4C(=O)OC[C@H]34)OCO5)nn2)c1` (single isomer, unassigned), the concentration for half-maximal inhibition (IC50) worked out at 8.66 µM in the assay with MCF7; 19.6 µM in the assay on HT-29; 17 µM with HeLa; 17.7 µM with A549; 11.7 µM with DU-145; 77 µM in the assay with NIH3T3. In addition, 13.8 µM corresponded to half-maximal inhibition in the assay on HepG2 (IC50).
Turning to `COc1cc(Cn2cc(C(=O)NC3c4cc5c(cc4[C@@H](c4cc(OC)c(OC)c(OC)c4)[C@H]4C(=O)OC[C@H]34)OCO5)nn2)cc(OC)c1OC` (single isomer, unassigned), the IC50 in the assay with MCF7 turned out to be 7.34 µM; with HT-29, 8.54 µM; with HeLa, 10.2 µM; in the assay on A549, 14.7 µM; in the assay on DU-145 it was 8.54 µM; in the assay with NIH3T3, 62 µM. Further, in the assay with HepG2, the half-maximal inhibitory concentration (IC50) was 0.957 µM.
As for `COc1cccc(Cn2cc(C(=O)NC3c4cc5c(cc4[C@@H](c4cc(OC)c(OC)c(OC)c4)[C@H]4C(=O)OC[C@H]34)OCO5)nn2)c1` (single isomer, unassigned), the concentration for half-maximal inhibition (IC50) amounted to 7.71 µM with MCF7; 31.3 µM in the assay on HT-29; 22.6 µM with HeLa; 21.3 µM with A549; 12.4 µM in the assay on DU-145; 74.1 µM with NIH3T3. The same compound returned a half-inhibitory concentration (IC50) in the assay on HepG2 of 9.88 µM.
With `COc1cc([C@@H]2c3cc4c(cc3C(NC(=O)c3cn(Cc5ccc(F)cc5)nn3)[C@H]3COC(=O)[C@H]23)OCO4)cc(OC)c1OC` (single isomer, unassigned), the IC50 in the assay on MCF7 is 19.1 µM; in the assay on HT-29, 78.3 µM; with HeLa, 29 µM; in the assay with A549, 75.7 µM; in the assay on DU-145, 22.8 µM; in the assay with NIH3T3 it was 91.1 µM. The IC50 in the assay with HepG2 turned out to be 34.1 µM.
`COc1cc([C@@H]2c3cc4c(cc3C(NC(=O)c3cn(-c5ccc(F)cc5)nn3)[C@H]3COC(=O)[C@H]23)OCO4)cc(OC)c1OC` (single isomer, unassigned): the IC50 with MCF7 turned out to be 6.7 µM; in the assay with HT-29, 13.8 µM; in the assay with HeLa it was 78.6 µM; in the assay with A549, 14.1 µM; in the assay with DU-145, 9.44 µM; in the assay with NIH3T3, 98.1 µM. The compound further displayed an IC50 with HepG2 of 10.9 µM.
In the case of `COc1cc([C@@H]2c3cc4c(cc3C(NC(=O)c3cn(Cc5ccc6c(c5)OCO6)nn3)[C@H]3COC(=O)[C@H]23)OCO4)cc(OC)c1OC` (single isomer, unassigned), the IC50 in the assay on MCF7 is 34.5 µM; in the assay with HT-29 it was 36.4 µM; in the assay on HeLa, 32.9 µM; with A549, 34.5 µM; in the assay with DU-145, 27.7 µM; with NIH3T3, 69.5 µM. The same compound gave an IC50 in the assay on HepG2 of 26.6 µM.
For the compound `COc1cc(Cn2cc(C(=O)NC3c4cc5c(cc4[C@@H](c4cc(OC)c(OC)c(OC)c4)[C@H]4C(=O)OC[C@H]34)OCO5)nn2)cc(OC)c1` (single isomer, unassigned), the IC50 is 13.9 µM with MCF7; 27.4 µM with HT-29; 25.8 µM with HeLa; 32.4 µM in the assay with A549; 14.6 µM with DU-145; 81.3 µM with NIH3T3. The half-inhibitory concentration (IC50) with HepG2 amounted to 14.2 µM.
Regarding `COc1ccc(Cn2cc(C(=O)NC3c4cc5c(cc4[C@@H](c4cc(OC)c(OC)c(OC)c4)[C@H]4C(=O)OC[C@H]34)OCO5)nn2)cc1OC` (single isomer, unassigned), the half-maximal inhibitory concentration (IC50) with MCF7 turned out to be 12.2 µM; in the assay on HT-29, 13.5 µM; in the assay with HeLa, 12.4 µM; in the assay on A549 it was 19.6 µM; in the assay on DU-145 it was 13.5 µM; with NIH3T3, 83.8 µM. Also, the concentration for half-maximal inhibition (IC50) in the assay on HepG2 was 12.7 µM.
Regarding `COc1cc([C@@H]2c3cc4c(cc3C(NC(=O)c3cn(-c5ccc6c(c5)OCO6)nn3)[C@H]3COC(=O)[C@H]23)OCO4)cc(OC)c1OC` (single isomer, unassigned), the half-maximal inhibitory concentration (IC50) was 7.61 µM in the assay with MCF7; 17.9 µM in the assay on HT-29; 47.7 µM with HeLa; 0.974 µM with A549; 8.92 µM with DU-145; 67.2 µM in the assay on NIH3T3. In addition, the midpoint of inhibition with HepG2, the IC50, lay at 9.94 µM.
In the case of `COc1cc([C@@H]2c3cc4c(cc3C(NC(=O)c3cn(-c5cc(OC)c(OC)c(OC)c5)nn3)[C@H]3COC(=O)[C@H]23)OCO4)cc(OC)c1OC` (single isomer, unassigned), the IC50 is 7.34 µM with MCF7; 8.54 µM with HT-29; 10.2 µM with HeLa; 14.7 µM in the assay with A549; 8.54 µM in the assay with DU-145; 79.6 µM in the assay with NIH3T3. Further, the 50% inhibitory concentration (IC50) in the assay with HepG2 came to 0.957 µM.
As to `COc1cc([C@@H]2c3cc4c(cc3C(NC(=O)c3cn(Cc5ccc(C(F)(F)F)cc5)nn3)[C@H]3COC(=O)[C@H]23)OCO4)cc(OC)c1OC` (single isomer, unassigned), the IC50 with MCF7 amounted to 21.9 µM; in the assay on HT-29, 66.4 µM; in the assay on HeLa it was 26.6 µM; in the assay with A549 it was 27.8 µM; in the assay on DU-145, 32.9 µM; in the assay with NIH3T3, 75.5 µM. Besides, the 50% inhibitory concentration (IC50) with HepG2 worked out at 20.4 µM.
Turning to `COc1ccc(-n2cc(C(=O)NC3c4cc5c(cc4[C@@H](c4cc(OC)c(OC)c(OC)c4)[C@H]4C(=O)OC[C@H]34)OCO5)nn2)cc1OC` (single isomer, unassigned), the IC50 in the assay on MCF7 was 8.04 µM; in the assay on HT-29, 15.1 µM; with HeLa it was 18.6 µM; in the assay with A549 it was 12.2 µM; in the assay with DU-145 it was 14.5 µM; in the assay with NIH3T3 it was 66.2 µM. Half-maximal inhibition in the assay with HepG2 (IC50) required 11.7 µM.
On to `COc1cc([C@@H]2c3cc4c(cc3[C@H](O)[C@H]3COC(=O)[C@H]23)OCO4)cc(OC)c1OC` [PODOFILOX], for which the IC50 in the assay on MCF7 amounted to 3.06 µM; in the assay with HT-29, 4.78 µM; in the assay on HeLa it was 3.45 µM; in the assay with A549, 4.6 µM; in the assay with DU-145 it was 4.15 µM; with HepG2, 6.63 µM.

As a reminder, the IC50 is the concentration that gives 50% inhibition. A low value points to higher potency.
